Test results taken from publication PMC2585982 (Toxicology and applied pharmacology, 2008).
Values joined by “and” are separate entries in the source; they are usually repeats but may differ in a detail not shown here. Equal entries are not always repeated.

Legend:
PXR [1] = molecular target: T1, PXR (Mus musculus, UniProt O54915); test: GAL-PXR reporter assay; type: cell-based
T1 sequence (O54915 143-430 limits assumed): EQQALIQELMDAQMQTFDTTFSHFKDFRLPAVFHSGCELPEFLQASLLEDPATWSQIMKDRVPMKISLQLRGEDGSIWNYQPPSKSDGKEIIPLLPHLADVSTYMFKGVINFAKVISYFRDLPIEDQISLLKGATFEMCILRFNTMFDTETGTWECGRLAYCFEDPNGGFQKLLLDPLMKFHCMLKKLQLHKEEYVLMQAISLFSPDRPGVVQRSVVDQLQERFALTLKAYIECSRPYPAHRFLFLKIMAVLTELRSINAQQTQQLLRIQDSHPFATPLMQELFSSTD

PXR [2] = molecular target: T2, PXR (Mus musculus, UniProt O54915); test: PXR-DR3 reporter assay; type: cell-based
T2 sequence (O54915 1-431): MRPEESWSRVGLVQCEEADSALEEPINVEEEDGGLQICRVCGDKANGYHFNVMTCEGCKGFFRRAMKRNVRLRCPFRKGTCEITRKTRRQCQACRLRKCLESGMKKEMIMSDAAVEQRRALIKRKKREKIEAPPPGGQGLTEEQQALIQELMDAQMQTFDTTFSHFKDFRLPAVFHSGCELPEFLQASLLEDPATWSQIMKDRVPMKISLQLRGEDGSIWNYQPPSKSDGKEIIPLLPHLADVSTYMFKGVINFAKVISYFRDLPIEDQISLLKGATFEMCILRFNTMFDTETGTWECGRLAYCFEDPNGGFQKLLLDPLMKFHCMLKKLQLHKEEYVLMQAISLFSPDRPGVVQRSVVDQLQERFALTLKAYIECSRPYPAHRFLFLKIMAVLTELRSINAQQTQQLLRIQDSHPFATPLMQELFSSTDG
T2 sequence (P19793 1-462 partner): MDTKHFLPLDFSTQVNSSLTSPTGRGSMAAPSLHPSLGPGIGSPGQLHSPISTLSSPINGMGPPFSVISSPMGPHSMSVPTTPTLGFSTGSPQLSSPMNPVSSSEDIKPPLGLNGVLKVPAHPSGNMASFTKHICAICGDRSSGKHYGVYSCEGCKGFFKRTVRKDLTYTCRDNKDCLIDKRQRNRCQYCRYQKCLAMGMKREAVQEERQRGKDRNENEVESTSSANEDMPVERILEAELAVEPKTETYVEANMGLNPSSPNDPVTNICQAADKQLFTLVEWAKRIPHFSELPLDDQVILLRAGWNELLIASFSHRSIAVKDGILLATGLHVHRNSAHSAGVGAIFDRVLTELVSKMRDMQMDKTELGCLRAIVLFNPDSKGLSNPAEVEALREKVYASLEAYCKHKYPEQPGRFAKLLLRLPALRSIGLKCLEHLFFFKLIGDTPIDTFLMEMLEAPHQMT

PXR LBD and SRC-1 RID = PXR LBD and SRC-1 RID (Mus musculus, UniProt O54915); test: Mammalian two-hybrid assay, Gal-SRC-1 RID + VP-L-PXR in CV-1 cells; type: cell-based; details: isopimpinellin 50 μM; PCN 10 μM; Figure 7A
Outline: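 Mammalian two-hybrid in CV-1 cells co-transfected with Gal-SRC-1 RID and/or VP-L-PXR, plus MH100-tk-luc reporter and CMX-β-gal. Cells were exposed to compound or solvent control in medium for 18–24 h. Interaction was taken as luciferase activity normalised to β-gal activity; mean ± SD.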

SXR and SRC-1 RID = SXR and SRC-1 RID (Homo sapiens, UniProt O75469); test: Mammalian two-hybrid assay, Gal-SRC-1 RID + VP-L-SXR in CV-1 cells; type: cell-based; details: isopimpinellin 50 μM, RIF 10 μM
[3] = molecular target: mCAR-LBD fused to the Gal4 DNA binding domain (Mus musculus, UniProt O35627); test: CAR transfection assay, Gal4-mCAR LBD fusion reporter in HepG2 cells; type: cell-based, murine; details: HepG2, 4 μM androstanol; 250 nM TC or 0.1–100 μM isopimpinellin, 24 h
P450s 1A1/2 = test: Liver microsomal P450 1A activity; type: in vivo, mice; details: mouse, in vivo
P450s 2B9/10 [4] = test: Liver microsomal P450 2B activity; type: in vivo, mice; details: mouse, in vivo
[5] = test system: GST (cumene hydroperoxide); test: Liver GST activity, cumene hydroperoxide as substrate, after oral dosing of mice; type: in vivo; details: female SENCAR mice, even at the highest doses, data not shown
GSTα = test: Western blot of liver cytosol, GSTα protein expression; type: in vivo; details: SENCAR mice, 35, 70, 150 mg/kg p.o., particularly at the highest doses
GSTπ = test: Western blot of liver cytosol, GSTπ protein expression; type: in vivo; details: SENCAR mice, 35, 70, 150 mg/kg p.o.
GSTμ = test: Western blot of liver cytosol, GSTμ protein expression; type: in vivo, mice; details: SENCAR mice, 35, 70, 150 mg/kg p.o.
P450 1A1/1A2 = details: mouse, in vivo
P450 2B10 = details: mouse, in vivo
P450 3A11 = details: mouse, in vivo, po, 100 mg/kg
P450s 2B9/10 [6] = details: mice treated 3 consecutive days; ref Kleiner et al., 2001; cited from earlier work
Cyp2b10 mRNA = test: Northern blot of liver RNA, Cyp2b10 mRNA in CAR; details: isopimpinellin 150 mg/kg p.o. 24 h, TC 3 mg/kg i.p. 6 h
Cyp3a11 mRNA = test: Northern blot of liver RNA, Cyp3a11 mRNA in CAR; details: isopimpinellin 150 mg/kg p.o. 24 h, TC 3 mg/kg i.p. 6 h

SXR and SRC-1 RID, sequence (O75469 146-433 limits assumed): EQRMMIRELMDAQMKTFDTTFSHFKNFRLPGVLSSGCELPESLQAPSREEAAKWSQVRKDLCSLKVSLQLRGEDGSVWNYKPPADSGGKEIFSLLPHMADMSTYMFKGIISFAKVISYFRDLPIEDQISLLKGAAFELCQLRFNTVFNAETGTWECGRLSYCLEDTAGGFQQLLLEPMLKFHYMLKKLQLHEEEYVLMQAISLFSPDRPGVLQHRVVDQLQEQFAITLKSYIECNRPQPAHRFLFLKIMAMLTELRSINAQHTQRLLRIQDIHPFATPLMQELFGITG
SXR and SRC-1 RID, sequence (Q15788 570-780 partner limits assumed): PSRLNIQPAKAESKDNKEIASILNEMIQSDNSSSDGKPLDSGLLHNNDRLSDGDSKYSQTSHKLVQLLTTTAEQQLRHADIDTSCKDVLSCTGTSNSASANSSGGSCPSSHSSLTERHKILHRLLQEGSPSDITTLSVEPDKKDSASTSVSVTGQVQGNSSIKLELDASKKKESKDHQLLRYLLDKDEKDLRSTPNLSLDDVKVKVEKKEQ
PXR LBD and SRC-1 RID, sequence (Q15788 570-780 partner limits assumed, one chain of several): as the sequence (Q15788 570-780 partner limits assumed) above
mCAR-LBD fused to the Gal4 DNA binding domain, sequence (O35627 119-358 limits assumed): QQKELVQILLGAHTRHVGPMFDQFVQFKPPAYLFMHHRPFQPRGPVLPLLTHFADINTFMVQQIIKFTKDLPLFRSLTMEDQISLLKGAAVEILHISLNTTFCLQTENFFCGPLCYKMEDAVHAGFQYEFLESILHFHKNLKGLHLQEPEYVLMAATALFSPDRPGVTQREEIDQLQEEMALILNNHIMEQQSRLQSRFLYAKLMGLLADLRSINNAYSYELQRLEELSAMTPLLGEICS

Question: Which EC50 (PXR [1]) does the source give for `COc1c2ccoc2c(OC)c2oc(=O)ccc12` [isopimpinellin, 5,8-dimethoxypsoralen] here?
Answer: ~17 µM

Question: What about the “Max (concentration to reach maximal effect), GAL-PXR” value (PXR [1]; CV-1 cells, 18–24 h) of the same compound?
Answer: 100,000 nM

Question: What about the EC50 (PXR [1]; ED50, GAL-PXR activation, CV-1 cells, 18–24 h, luciferase normalized by β-gal) of the same compound?
Answer: 18 µM and 17.8 µM

Question: What about the “Concentration to reach maximal effect, times higher than PCN” value (PXR [1]; GAL-PXR reporter system) of the same compound?
Answer: 30 times

Question: What about the EC50 (PXR [2]) of the same compound?
Answer: 15.8 µM

Question: And the “Max (concentration to reach maximal effect), PXR-DR3” value (PXR [2]; CV-1 cells, full length PXR)?
Answer: 30,000 nM

Question: What about the “Induced interaction of PXR LBD and SRC-1 RID compared to the control” value (PXR LBD and SRC-1 RID) of the same compound?
Answer: over 4 fold

Question: What about the “Induced interaction of receptor LBD and SRC-1 (Figure 7B)” value (SXR and SRC-1 RID) of the same compound?
Answer: ~ 2 fold

Question: What about the “Effect on the inhibitory effect of androstanol on Gal4 reporter expression (mCAR-LBD)” value [3] of the same compound?
Answer: counteracted

Question: What about the “P450 1 activity, liver microsomes, dose-response study” value (P450s 1A1/2) of the same compound?
Answer: significant increases

Question: And the “Increase in P450 2B9/10 enzyme activity, dose-response study” value (P450s 2B9/10 [4])?
Answer: 300 fold

Question: What about the “P450 2B activity, liver microsomes, dose-response study” value (P450s 2B9/10 [4]) of the same compound?
Answer: significant increases

Question: What about the “Increase in P450 2B activity (pentoxyresorufin), liver microsomes” value (P450s 2B9/10 [4]; po, 100 mg/kg) of the same compound?
Answer: ~ 5 fold

Question: What about the “GST activity using cumene hydroperoxide as a substrate” value [5] of the same compound?
Answer: no differences

Question: What about the “Hepatic expression of GST α protein, dose-response study” value (GSTα) of the same compound?
Answer: greatly increased

Question: What about the “Hepatic expression of GST π protein, dose-response study” value (GSTπ) of the same compound?
Answer: modest increase

Question: And the “Hepatic expression of GST μ protein, dose-response study” value (GSTμ)?
Answer: no increase

Question: And the “P450 1A1/1A2 protein levels, dose-response study” value (P450 1A1/1A2)?
Answer: elevated

Question: What about the “P450 1A1/1A2 protein expression (western blot densitometry)” value (P450 1A1/1A2; po, 100 mg/kg) of the same compound?
Answer: increased

Question: And the “Increase in P450 2B9/10 protein expression (optical density), dose-response study” value (P450 2B10)?
Answer: 2–3 fold

Question: What about the “P450 2B10 protein levels, dose-response study” value (P450 2B10) of the same compound?
Answer: significantly elevated

Question: What about the “P450 2B10 protein expression (western blot densitometry)” value (P450 2B10; po, 100 mg/kg) of the same compound?
Answer: increased

Question: What about the “P450 3A11 protein expression (western blot densitometry)” value (P450 3A11) of the same compound?
Answer: increased

Question: And the “Hepatic P450 2B9/10 activity at 1 h after the final dose” value (P450s 2B9/10 [6])?
Answer: no elevation

Question: What about the “Increase in hepatic P450 2B9/10 activity at 24 h after the final dose” value (P450s 2B9/10 [6]) of the same compound?
Answer: 100 fold

Question: What about the “Induction of hepatic Cyp2b10 mRNA, CAR(−/−) mice” value (Cyp2b10 mRNA) of the same compound?
Answer: attenuated

Question: What about the “Induction of hepatic Cyp2b10 mRNA, CAR(+/+) mice” value (Cyp2b10 mRNA; male and female) of the same compound?
Answer: ~ 4 fold

Question: What about the “Induction of hepatic Cyp3a11 mRNA, CAR(−/−) mice” value (Cyp3a11 mRNA) of the same compound?
Answer: still observed

Question: What about the “Induction of hepatic Cyp3a11 mRNA, CAR(+/+) mice” value (Cyp3a11 mRNA; male and female) of the same compound?
Answer: ~ 4 fold
